Here are results for 6 compounds from publication PMC3561458 (Investigational new drugs, 2011).

For series [1], the system named is patients. The conditions noted are these: cited from earlier work.
Series [2] deals with patients. The conditions noted are these: cited from earlier work. The source holds these as a separate data set.
Series [3] concerns CDK1. The following applies: cited from earlier work.
For series [4], the system named is CDK2. The conditions noted are these: cited from earlier work.
Series [5] deals with CDK4. The conditions noted are these: cited from earlier work.
Series [6] concerns CDK7. The following applies: cited from earlier work.
Series [7] has as its system patients. The following applies: intravenous; cited from earlier work.
A short description of series [8]: Plasma pharmacokinetics. The following applies: across doses. It counts as in vivo, human. The method in brief: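 The test compound is given orally once daily for 7 days in 2-week cycles (S1). Plasma is sampled in cycle 1 on days 1, 2, 4, 7, 8 and 9, and in cycle 2 on days 1, 4 and 7. Cycle 1 day 1 is sampled from 30 min to 24 h after dosing and day 7 from 30 min to 96 h. Parent and metabolite are measured by validated LC-MS-MS, with calibration ranges of 0.00109–1.09 and 0.00105–1.05 μM respectively.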

Series [9] is described as follows: Urinary excretion. Type of series: in vivo, human. The following applies: patients at the RP2D in S1. In short, it runs like this:
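Urine is collected only from S1 patients dosed at the recommended phase II dose, with once-daily oral dosing for 7 days in 2-week cycles. Parent compound and metabolite in urine are measured by validated LC-MS-MS, with calibration ranges of 0.217–109 μM for the parent and 0.210–105 μM for the metabolite.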

With `Cc1ncc(-c2ccnc(Nc3ccc(S(C)(=O)=O)cc3)n2)n1C(C)C` [AZD438], in series [1], the toxicities entry is “myelotoxicity, GI toxicity, fatigue, skin rash and electrolytes inbalance, with no neurological toxicity”.

As for `C[C@]12O[C@H](C[C@]1(O)CO)n1c3ccccc3c3c4c(c5c6ccccc6n2c5c31)CNC4=O` [CEP-701], in series [2], the “most frequently reported side effects” value was “predominantly GI-related (nausea, diarrhea, anorexia, constipation, and vomiting), and asthenia”; the “patients with stable disease for at least six months” value is “three”; the “patients with stable disease for more than three months” value is given as “Seven of 30”.

Take `CCc1cnn2c(NCc3ccc[n+]([O-])c3)cc(N3CCCC[C@H]3CCO)nc12` [dinaciclib]: in series [1], the toxicities result is “myelotoxicity, GI toxicity, fatigue, skin rash and electrolytes inbalance, with no neurological toxicity”.

In the case of `CN1CC[C@H](c2c(O)cc(O)c3c(=O)cc(-c4ccccc4Cl)oc23)[C@H](O)C1` [flavopiridol, reference compound], in [3], the “inhibition of CDK1” value is “demonstrated inhibition”. Further, the “inhibition of CDK2” value in series [4] is reported as “demonstrated inhibition”. Moreover, the “inhibition of CDK4” value in series [5] is reported as “demonstrated inhibition”. Also, the “inhibition of CDK7” value in series [6] was “demonstrated inhibition”. For the same compound, in [7], the clinical activity entry was “showed activity in some patients with non-Hodgkin’s lymphoma, renal, prostate, colon, and gastric carcinomas”; the main side effects entry is “secretory diarrhea, a proinflammatory syndrome associated with hypotension, and hyperglycemia”.

As for `Nc1nc2cccc(-c3ccc(CN4CCS(=O)(=O)CC4)cc3)n2n1` [metabolite], in series [8], the “AUC0-24 of the metabolite relative to parent compound” value is reported as “approximately 30%” and the “Cmax of the metabolite relative to parent compound” value is “approximately 30%”. Further, in [9], the “amount excreted in urine” value is listed as 13 % of dose.

For `CC[C@H](CO)Nc1nc(NCc2ccccc2)c2ncn(C(C)C)c2n1` [seliciclib], the toxicities entry in series [1] was “myelotoxicity, GI toxicity, fatigue, skin rash and electrolytes inbalance, with no neurological toxicity”.
